Screens as filed in PubChem BioAssay.
INS promoter act: activators of insulin promoter-driven GFP, primary screen, imaging, TRM-6 cells (human fetal islet line), eGFP reporter, cell count. plate-scaled: unstimulated 0, stimulated control 100. activation, % at 2 µM. 0.81% of 130,000 active;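 active means activation at 2 µM above a set limit, confirmed on inspection of the cell images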;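 further: share of cells whose green reporter signal exceeds an intensity cutoff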
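Assay system: TRM-6 insulin promoter–eGFP reporter cells / Input: 1,000 cells per well / Medium: Low-glucose (5.5 mM) medium with tamoxifen / Also added: tamoxifen inducer, 0.75 µM, in seeding medium / Timing: overnight tamoxifen, then two-day compound incubation at 37 °C / Signal: automated fluorescence imaging of paraformaldehyde-fixed, Hoechst-counterstained cells, green channel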
* marks the source's active call; other numbers are inactive results. Many of the other results were omitted from the sample, so hits are more common in it than they were.

SMILES	INS promoter act
CC(=O)Nc1cc(ON=C(C)C)cc([N+](=O)[O-])c1	193
O=C(c1cc2c(s1)CCCC2)N1CCN(S(=O)(=O)c2ccccc2C(F)(F)F)CC1	0
Cc1ccc(C(=O)NCC(=O)NCC(=O)OCC(=O)c2cccs2)cc1	471*
O=C(c1ccc(COc2ccccc2Br)o1)N1CCN(c2ccccn2)CC1	3
O=C(Nc1cc(N2CCOCC2)ncn1)NC1(C(F)(F)F)Oc2ccccc2O1	43
CCN(CC)CCCN1C(=O)C(O)=C(C(C)=O)C1c1cccc(OC)c1 (stereo not given)	-7
Cc1ccc2c(Cl)cc(Cl)c(OCC(=O)Nc3cc(C)on3)c2n1	3
COc1cc(-c2nc(S(=O)(=O)c3ccc(Cl)cc3)c(N3CCOCC3)o2)cc(OC)c1OC	114
CCN(c1ccccc1)S(=O)(=O)c1cnc[nH]1	0
CC(C)NC(=O)CCCc1c[nH]c2ccccc12	8
COc1ccc(/C=C2/C(=O)N=C(N)N2C)cc1OC	252*
Cc1nn(C)c(C)c1CS(=O)(=O)c1ccccc1	0
CC1(C)COC(c2cccc(C3=NC(C)(C)CO3)n2)=N1	3
CCOc1ccc(N2C(=O)C3C(c4ccc(O)cc4)NC(CCSC)(C(=O)OC)C3C2=O)cc1 (stereo not given)	0
CCOc1cc(S(=O)(=O)n2nc(C)cc2C)ccc1F	-50
NNC(=O)CCc1ccc(S(=O)(=O)N2CCOCC2)cc1	-81
CC(=NC1CC1)C1=C(O)c2ccccc2C1=O	6
COC(=O)c1cc(-c2ccc(Cl)cc2Cl)n[nH]1	-78
COC(=O)C1=C(C)N(CCc2c[nH]c3ccccc23)C(=O)/C1=C\N(C)C	409*
Cc1[nH]nc2ncc(C(=O)c3ccccc3O)cc12	-80
CCOC(=O)c1ccc(NS(=O)(=O)N2CCCCCC2)cc1	5
O=C(COC(=O)c1ncc(Cl)c(Cl)c1Cl)c1ccc(Cl)s1	-8
COc1cc(OC)cc(C(=O)N[C@H](C(=O)Nc2ccc3c(c2)OCO3)C(C)C)c1	0
Nc1nc2nc(-c3ccc(OCc4ccccc4)cc3)cc(C(F)(F)F)n2n1	-3
CNC(=O)Nc1ccccc1C(=O)NCc1ccccc1	-4
SMILES	INS promoter act
O=C(NCC1(c2ccccc2)CCCC1)c1ccc(Br)o1	-9
COc1ccccc1CNC(=O)c1ccc(OC(C)C)cc1	-10
Cc1ccc(NC(=O)c2ccccc2NS(=O)(=O)c2ccc(Cl)s2)cc1S(=O)(=O)N1CCOCC1	-8
COc1ccccc1NC(=O)CC1COc2ccccc2O1 (stereo not given)	3
CCOC(=O)/C(C#N)=C\c1ccc(CC)s1	3
CCOC(=O)c1cccc(NC(=O)c2ccc(N(C)C)cc2)c1	-7
COc1ccc(-c2[nH]ncc2CN2CCC(N3CCSCC3)CC2)c(F)c1	9
COc1cccc2cc(C(C)N(CCCN3CCOCC3)C(=S)Nc3ccc(C)cc3)oc12 (stereo not given)	-6
O=C(CCCCCN1C(=O)c2ccccc2C1=O)Nc1ccc2c(c1)OCCO2	0
CCOC(=O)c1cnc(SCc2cccc3ccccc23)nc1N	0
COc1cc(C(=O)NCc2nnc(SCC(=O)Nc3nc4ccccc4s3)o2)cc(OC)c1OC	4
CN(C)c1ccc(/C=C/C=N/Nc2nc(N3CCOCC3)nc(N3CCOCC3)n2)cc1	8
COc1ccc(-c2nnn(CC(=O)NCc3ccccc3)n2)cc1OC	277
COCCNC(=O)CN(C(=O)c1ccc(N2CCCC2)nc1)c1ccccc1	773*
Cc1ccc(C(=O)Nc2ccc3nc(C)sc3c2)s1	562*
CC12CCC(C(=O)N3CCc4ccccc43)(CC1=O)C2(C)C (stereo not given)	514*
O=C(CN(Cc1ccco1)C(=O)c1cc(=O)[nH]c2ccccc12)Nc1ccccc1Br	8
O=C(Cn1cnc2ccccc21)NC(c1ccccc1)c1ccccc1	-8
COC(=O)C1CCN(C(=O)CCCOc2ccccc2)CC1	123
O=C(/C=C/c1ccc([N+](=O)[O-])s1)N1CCCCC1	328*
COc1ccc(-c2nsc(SCC(=O)Nc3cc(C)on3)n2)cc1	2
CN(Cc1nc(-c2ccncc2)no1)S(=O)(=O)c1ccccc1	24
Cc1ccc(-n2c(Cl)c(Cl)nc(Cl)c2=O)cc1	233*
Cc1cc(C)cc(NC(=O)c2cccn2-c2ncc(C(F)(F)F)cc2Cl)c1	175*
Cc1c(-c2ccc(F)cc2)[n+](=O)c2c(n1[O-])CCCCC2	-8
Cc1cc(OCC(=O)Nc2ccc(CN3CCCCC3)cc2)ccc1Cl	0
COc1ccc(CCn2c(N3CCOCC3)nc3c2c(=O)[nH]c(=O)n3C)cc1	100*
O=c1oc2ccccc2cc1-c1ccc(O)cc1O	-7
